Experimental data published in ChEMBL document CHEMBL1155362, “Synthesis, characterization and derivatization of some novel types of mono- and bis-imidazolidineiminothiones and imidazolidineiminodithiones with antitumor, antiviral, antibacterial and antifungal activities--part I” (Eur J Med Chem, 2009).
In brackets after ≈: the same amount, converted by molar mass. Activity calls are given as the source filed them. The rule behind the calls is not given here.

Tests used:
[1] = Antitumor activity against mouse EAC cells assessed as inhibition of cell viability at 100 ug/ml after 2 hrs by trypan blue exclusion assay; type: functional; settings: Ehrlich
Procedure, shortened: (§1)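 EAC cells aspirated from ascitic fluid of inoculated mice and diluted in saline; 0.1 mL cell suspension, 0.8 mL RPMI 1640 and 0.1 mL compound (25, 50 or 100) incubated 2 h at 37 °C; non-viable cells counted by trypan blue exclusion; % non-viable = dead/total × 100.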

[2] = Antitumor activity against mouse EAC cells assessed as inhibition of cell viability at 50 ug/ml after 2 hrs by trypan blue exclusion assay; type: functional; settings: Ehrlich; procedure, shortened: as §1
[3] = Antitumor activity against mouse EAC cells assessed as inhibition of cell viability at 25 ug/ml after 2 hrs by trypan blue exclusion assay; type: functional; settings: Ehrlich; procedure, shortened: as §1
U-251 = assay: Cytotoxicity against human U251 cells assessed as surviving fraction after 48 hrs by SRB assay; type: functional, cell-based; settings: u-251
Procedure, shortened: (§2)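 Cells seeded at 10⁴ cells/well and left 24 h to attach, then exposed to […] in triplicate wells per dose. Incubation 48 h, 37 °C, 5% CO₂. Cells fixed and stained with sulforhodamine B, excess dye removed with acetic acid, bound dye taken up in Tris EDTA and read on an ELISA reader. Surviving fraction plotted against concentration.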

HepG2 = assay: Cytotoxicity against human HepG2 cells assessed as surviving fraction after 48 hrs by SRB assay; type: functional, cell-based; procedure, shortened: as §2
MCF7 = assay: Cytotoxicity against human MCF7 cells assessed as surviving fraction after 48 hrs by SRB assay; type: functional, cell-based; procedure, shortened: as §2
HeLa = assay: Cytotoxicity against human HeLa cells assessed as surviving fraction after 48 hrs by SRB assay; type: functional, cell-based; procedure, shortened: as §2
HCT-116 = assay: Cytotoxicity against human HCT116 cells assessed as surviving fraction after 48 hrs by SRB assay; type: functional, cell-based; settings: hct-116; procedure, shortened: as §2
Candida albicans [4] = assay: Antifungal activity against Candida albicans IMRU 3669 at 5 mg/ml by agar disk diffusion assay; type: functional; settings: Candida albicans, IMRU 3669; read-out: DIZ
Procedure, shortened: (§3)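 Fungi maintained on Czapek's Dox agar; agar well diffusion with 1 cm wells and […] of each concentration (1, 2.5, 5 mg/mL) in DMF; inhibition zone diameter measured.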

Escherichia coli = assay: Antibacterial activity against Escherichia coli NCTC 10416 at 5 mg/ml by agar disk diffusion assay; type: functional; settings: read-out: DIZ
Salmonella typhi = assay: Antibacterial activity against Salmonella typhi NCIMB 9331 at 5 mg/ml by agar disk diffusion assay; type: functional, Salmonella enterica subsp. enterica serovar Typhi; settings: Salmonella enterica, read-out: DIZ
Bacillus subtilis [5] = assay: Antibacterial activity against Bacillus subtilis NCTC 1040 at 5 mg/ml by agar disk diffusion assay; type: functional; settings: read-out: DIZ
Staphylococcus aureus = assay: Antibacterial activity against Staphylococcus aureus NCTC 7447 at 5 mg/ml by agar disk diffusion assay; type: functional; settings: read-out: DIZ
Bacillus subtilis [6] = assay: Antibacterial activity against Bacillus subtilis NCIB 3610 at 5 mg/ml by agar disk diffusion assay; type: functional; settings: for zone of inhibition at 5000 µg/mL: Bacillus subtilis, NCIB 3610, read-out: DIZ
Pseudomonas aeruginosa [7] = assay: Antibacterial activity against Pseudomonas aeruginosa NCIB 9016 at 1 mg/ml by agar disk diffusion assay; type: functional; settings: for zone of inhibition at 1000 µg/mL: Pseudomonas aeruginosa, NCIB 9016, read-out: DIZ
Pseudomonas aeruginosa [8] = assay: Antibacterial activity against Pseudomonas aeruginosa NCIB 9016 at 2.5 mg/ml by agar disk diffusion assay; type: functional; settings: for zone of inhibition at 2500 µg/mL: Pseudomonas aeruginosa, NCIB 9016, read-out: DIZ
Bacillus subtilis [9] = assay: Antibacterial activity against Bacillus subtilis NCIB 3610 at 1 mg/ml by agar disk diffusion assay; type: functional; settings: for zone of inhibition at 1000 µg/mL: Bacillus subtilis, NCIB 3610, read-out: DIZ
Bacillus subtilis [10] = assay: Antibacterial activity against Bacillus subtilis NCIB 3610 at 2.5 mg/ml by agar disk diffusion assay; type: functional; settings: for zone of inhibition at 2500 µg/mL: Bacillus subtilis, NCIB 3610, read-out: DIZ
Candida albicans [11] = assay: Antifungal activity against Candida albicans IMRU 3669 at 2.5 mg/ml by agar disk diffusion assay; type: functional; settings: read-out: DIZ; procedure, shortened: as §3
Pseudomonas aeruginosa [12] = assay: Antibacterial activity against Pseudomonas aeruginosa NCIB 9016 at 5 mg/ml by agar disk diffusion assay; type: functional; settings: Pseudomonas aeruginosa, NCIB 9016; read-out: DIZ
Aspergillus niger [13] = assay: Antifungal activity against Aspergillus niger Ferm-BAM C-21 at 5 mg/ml by agar disk diffusion assay; type: functional; settings: read-out: DIZ; procedure, shortened: as §3
Hepatovirus A = assay: Antiviral activity against Hepatitis A virus infected african green monkey Vero cells at 10^-4 dilution of 5 mg/ml by plaque formation assay; type: functional
Procedure, shortened: (§4)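 Compound dilutions prepared from a 5 mg/mL DMSO stock, using the maximum non-toxic dilution for Vero cells over 3 days; 0.1 mL virus (10³) mixed with 0.1 mL compound for 1 h at room temperature; mixture inoculated onto washed Vero monolayers in 12-well plates and adsorbed at 37 °C; 2× MEM/agarose overlay applied; read-out % reduction in plaque count versus untreated virus control.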

Human alphaherpesvirus 1 = assay: Antiviral activity against HSV1 infected african green monkey Vero cells at 10^-4 dilution of 5 mg/ml by plaque formation assay; type: functional; procedure, shortened: as §4
Coxsackievirus B4 = assay: Antiviral activity against Coxsackievirus B4 infected african green monkey Vero cells at 10^-4 dilution of 5 mg/ml by plaque formation assay; type: functional, organism-based; procedure, shortened: as §4
Candida albicans [14] = assay: Antifungal activity against Candida albicans IMRU 3669 at 1 mg/ml by agar disk diffusion assay; type: functional; settings: read-out: DIZ; procedure, shortened: as §3
Aspergillus niger [15] = assay: Antifungal activity against Aspergillus niger Ferm-BAM C-21 at 2.5 mg/ml by agar disk diffusion assay; type: functional; settings: read-out: DIZ; procedure, shortened: as §3
[16] = Homo sapiens, HepG2, 48 h, read-out: IC50
[17] = Homo sapiens, HeLa, 48 h, read-out: IC50

## O=c1n(-c2ccc(Cl)cc2)c2nc3ccccc3nc2n1-c1ccc(Cl)c(Cl)c1
[1]
  inhibition at 100 µg/mL: 95%
[2]
  inhibition at 50 µg/mL: 70%
[3]
  inhibition at 25 µg/mL: 30%
U-251
  IC50: Not Active
HepG2; [16]
  IC50: 7.11 µg/mL (≈ 16.1 µM)
MCF7; mcf7
  IC50: Not Active
HeLa; [17]
  IC50: 7.38 µg/mL (≈ 16.7 µM)
HCT-116
  IC50: Not Active

## N=C1C(=S)N(c2ccc(Br)cc2)C(=O)N1c1cc(Cl)c(Cl)cc1Cl
Candida albicans [4]
  zone of inhibition at 5000 µg/mL: 14 mm
Escherichia coli
  zone of inhibition at 5000 µg/mL: 16 mm
Salmonella typhi
  zone of inhibition at 5000 µg/mL: 18 mm
Bacillus subtilis [5]
  zone of inhibition at 5000 µg/mL: 16 mm
Staphylococcus aureus
  zone of inhibition at 5000 µg/mL: 16.5 mm

## O=C1N(c2ccc(Cl)cc2)CC(=S)N1c1ccc(Cl)cc1
[1]
  inhibition at 100 µg/mL: 100%
[2]
  inhibition at 50 µg/mL: 100%
[3]
  inhibition at 25 µg/mL: 90%
HepG2; hepg2
  IC50: Not Active
MCF7; Homo sapiens, MCF7, 48 h, read-out: IC50
  IC50: 9.36 µg/mL (≈ 27.8 µM)
HeLa; hela
  IC50: Not Active

## CCN(CC)CC.N#CC(=S)Nc1ccc(Cl)c(Cl)c1
Bacillus subtilis [6]
  diameter of the inhibition zone (DIZ): 17 mm
Pseudomonas aeruginosa [7]
  diameter of the inhibition zone (DIZ): 13 mm
Pseudomonas aeruginosa [8]
  diameter of the inhibition zone (DIZ): 16 mm
Bacillus subtilis [9]
  diameter of the inhibition zone (DIZ): 15 mm
Bacillus subtilis [10]
  diameter of the inhibition zone (DIZ): 16 mm

## N=C1C(=S)N(c2ccc(Cl)c(Cl)c2)C(=O)N1c1ccc(Oc2ccc(N3C(=N)C(=S)N(c4ccc(Cl)c(Cl)c4)C3=O)cc2)cc1
Bacillus subtilis [6]
  zone of inhibition at 5000 µg/mL: 20 mm
Candida albicans [4]
  zone of inhibition at 5000 µg/mL: 18 mm
Candida albicans [11]
  zone of inhibition at 2500 µg/mL: 17 mm
Pseudomonas aeruginosa [7]
  zone of inhibition at 1000 µg/mL: 15 mm
Pseudomonas aeruginosa [8]
  zone of inhibition at 2500 µg/mL: 18 mm
Pseudomonas aeruginosa [12]
  zone of inhibition at 5000 µg/mL: 20 mm
Bacillus subtilis [9]
  zone of inhibition at 1000 µg/mL: 15 mm
Bacillus subtilis [10]
  zone of inhibition at 2500 µg/mL: 19 mm

## N=C1C(=S)N(c2ccc(Cl)cc2)C(=O)N1c1cccc2ccccc12
Bacillus subtilis [6]
  zone of inhibition at 5000 µg/mL: 19 mm
Candida albicans [4]
  zone of inhibition at 5000 µg/mL: 14 mm
Candida albicans [11]
  zone of inhibition at 2500 µg/mL: 12 mm
Aspergillus niger [13]
  zone of inhibition at 5000 µg/mL: 12 mm
Pseudomonas aeruginosa [7]
  zone of inhibition at 1000 µg/mL: 15 mm
Pseudomonas aeruginosa [8]
  zone of inhibition at 2500 µg/mL: 16 mm
Pseudomonas aeruginosa [12]
  zone of inhibition at 5000 µg/mL: 18 mm
Bacillus subtilis [9]
  zone of inhibition at 1000 µg/mL: 17 mm
Bacillus subtilis [10]
  zone of inhibition at 2500 µg/mL: 18 mm

## N=C1C(=S)N(c2ccc(Br)cc2)C(=O)N1c1ccc2c(c1)Cc1ccccc1-2
Candida albicans [4]
  zone of inhibition at 5000 µg/mL: 13 mm
Hepatovirus A
  Activity: inactive
Human alphaherpesvirus 1
  Activity: inactive
Coxsackievirus B4
  Activity: inactive
Escherichia coli
  zone of inhibition at 5000 µg/mL: 14 mm
Salmonella typhi
  zone of inhibition at 5000 µg/mL: 16 mm
Bacillus subtilis [5]
  zone of inhibition at 5000 µg/mL: 13 mm

## N#CC(=S)Nc1ccc(Cl)c(Cl)c1
Pseudomonas aeruginosa [12]
  zone of inhibition at 5000 µg/mL: 19 mm

## Cc1ccc(-n2c(=O)n(-c3ccc(Cl)cc3)c3nc4cc(C)ccc4nc32)cc1
[1]
  inhibition at 100 µg/mL: 90%
[2]
  inhibition at 50 µg/mL: 60%
[3]
  inhibition at 25 µg/mL: 35%
U-251
  IC50: Not Active
HepG2; [16]
  IC50: 4.43 µg/mL (≈ 11.1 µM)
MCF7; mcf7
  IC50: Not Active
HeLa; [17]
  IC50: 8.32 µg/mL (≈ 20.8 µM)
HCT-116
  IC50: Not Active

## CC1OC(=N)C(=S)N1c1ccc(Cl)c(Cl)c1 (stereo not given)
Bacillus subtilis [6]
  zone of inhibition at 5000 µg/mL: 33 mm
Candida albicans [4]
  zone of inhibition at 5000 µg/mL: 39 mm
Candida albicans [14]
  zone of inhibition at 1000 µg/mL: 21 mm
Candida albicans [11]
  zone of inhibition at 2500 µg/mL: 33 mm
Aspergillus niger [13]
  zone of inhibition at 5000 µg/mL: 20 mm
Aspergillus niger [15]
  zone of inhibition at 2500 µg/mL: 11 mm
Pseudomonas aeruginosa [7]
  zone of inhibition at 1000 µg/mL: 15 mm
Pseudomonas aeruginosa [8]
  zone of inhibition at 2500 µg/mL: 29 mm
Pseudomonas aeruginosa [12]
  zone of inhibition at 5000 µg/mL: 41 mm
Bacillus subtilis [9]
  zone of inhibition at 1000 µg/mL: 20 mm
Bacillus subtilis [10]
  zone of inhibition at 2500 µg/mL: 27 mm

## NNc1nnc2c(n1)n(-c1ccc(Cl)cc1)c(=O)n2-c1ccc(Cl)cc1
[1]
  inhibition at 100 µg/mL: 100%
[2]
  inhibition at 50 µg/mL: 100%
[3]
  inhibition at 25 µg/mL: 95%
HepG2; [16]
  IC50: 1.54 µg/mL (≈ 3.97 µM)
MCF7; mcf7
  IC50: Not Active
HeLa; hela
  IC50: Not Active
HCT-116
  IC50: Not Active
